# Tested on: Mycobacterium tuberculosis
# Assay: Antimycobacterial activity against multidrug resistant Mycobacterium tuberculosis by agar dilution method
# Format: functional
# Outline: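 Agar dilution MIC on Middlebrook 7H11 agar with OADC, following the NCCLS-recommended approach, run in duplicate. The MDR clinical isolate was resistant to isoniazid, rifampicin, ethambutol and ofloxacin.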
row,Structure (SMILES),MIC
1,COc1c(N2CCN(C)C(c3ccccc3)C2)c(F)c([N+](=O)[O-])c2c(=O)c(C(=O)O)cn(C3CC3)c12 (centres undefined),3.14 µM
2,CCN(CC)C(=O)C1CCCN(c2c(F)cc3c(=O)c(C(=O)O)cn(C4CC4)c3c2OC)C1 (centres undefined),3.39 µM
3,COc1c(N2CCN(Cc3ccc4c(c3)OCO4)CC2)c(F)cc2c(=O)c(C(=O)O)cn(C3CC3)c12,1.57 µM
4,COc1c(N2CCc3ccccc3C2C(=O)NC(C)(C)C)c(F)c([N+](=O)[O-])c2c(=O)c(C(=O)O)cn(C3CC3)c12 (centres undefined),2.82 µM
5,COc1c(N2CCC3(CC2)OCCO3)c(F)cc2c(=O)c(C(=O)O)cn(C3CC3)c12,1.86 µM
6,COc1c(N2CCN(C(c3ccccc3)c3ccc(Cl)cc3)CC2)c(F)c([N+](=O)[O-])c2c(=O)c(C(=O)O)cn(C3CC3)c12 (centres undefined),1.28 µM
7,COc1c(N2CCN(C(=O)C3COc4ccccc4O3)CC2)c(F)cc2c(=O)c(C(=O)O)cn(C3CC3)c12 (centres undefined),0.74 µM
8,COc1ccc(CC2C3=C(CCCC3)CCN2c2c(F)c(N)c3c(=O)c(C(=O)O)cn(C4CC4)c3c2OC)cc1 (centres undefined),2.85 µM
9,COc1c(N2CCn3cc(C(=O)O)nc3C2)c(F)c([N+](=O)[O-])c2c(=O)c(C(=O)O)cn(C3CC3)c12,1.6 µM
10,CCN(CC)C(=O)C1CCCN(c2c(F)c([N+](=O)[O-])c3c(=O)c(C(=O)O)cn(C4CC4)c3c2OC)C1 (centres undefined),1.55 µM
11,COc1ccc(CC2C3=C(CCCC3)CCN2c2c(F)c([N+](=O)[O-])c3c(=O)c(C(=O)O)cn(C4CC4)c3c2OC)cc1 (centres undefined),0.33 µM
12,COc1ccc(CC2C3=C(CCCC3)CCN2c2c(F)cc3c(=O)c(C(=O)O)cn(C4CC4)c3c2OC)cc1 (centres undefined),1.46 µM
13,COc1c(N2CCSCC2)c(F)cc2c(=O)c(C(=O)O)cn(C3CC3)c12,2.06 µM
14,COc1c(N2CC(C)OC(C)C2)c(F)cc2c(=O)c(C(=O)O)cn(C3CC3)c12 (centres undefined),3.99 µM
15,COc1c(N2CCN(C(=O)C3COc4ccccc4O3)CC2)c(F)c([N+](=O)[O-])c2c(=O)c(C(=O)O)cn(C3CC3)c12 (centres undefined),2.74 µM
16,COc1c(N2COCC2(C)C)c(F)c([N+](=O)[O-])c2c(=O)c(C(=O)O)cn(C3CC3)c12,0.93 µM
17,COc1c(N2COCC2(C)C)c(F)cc2c(=O)c(C(=O)O)cn(C3CC3)c12,2.07 µM
18,COc1c(N2CC(C)OC(C)C2)c(F)c([N+](=O)[O-])c2c(=O)c(C(=O)O)cn(C3CC3)c12 (centres undefined),1.79 µM
19,COc1c(N2CCC3(CC2)OCCO3)c(F)c([N+](=O)[O-])c2c(=O)c(C(=O)O)cn(C3CC3)c12,0.41 µM
20,COc1c(N2CCSCC2)c(F)c([N+](=O)[O-])c2c(=O)c(C(=O)O)cn(C3CC3)c12,1.84 µM
21,COc1c(N2CCn3cc(C(=O)O)nc3C2)c(F)cc2c(=O)c(C(=O)O)cn(C3CC3)c12,1.76 µM
22,COc1c(N2CCN(Cc3ccc4c(c3)OCO4)CC2)c(F)c([N+](=O)[O-])c2c(=O)c(C(=O)O)cn(C3CC3)c12,0.35 µM
23,COc1c(N2CCNC(C)C2)c(F)cc2c(=O)c(C(=O)O)cn(C3CC3)c12 (centres undefined) [GATIFLOXACIN],8.34 µM
24,NNC(=O)c1ccncc1 [ISONIAZID],45.6 µM

# Reference: ChEMBL document CHEMBL1144027, “Synthesis and antimycobacterial evaluation of newer 1-cyclopropyl-1,4-dihydro-6-fluoro-7-(substituted secondary amino)-8-methoxy-5-(sub)-4-oxoquinoline-3-carboxylic acids” (Bioorg Med Chem, 2008)
